This note sets out measurements from ChEMBL document CHEMBL1140883, “Synthesis and antitumor activity of novel amsacrine analogs: the critical role of the acridine moiety in determining their biological activity” (Bioorg Med Chem, 2009).

One assay deals with HL-60. As to the kind of experiment: Cytotoxicity against human HL60 cells after 72 hrs by MTT assay. The following applies: HL-60, 72 h. Type of assay: functional, cell-based. Put shortly:
(§1)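 Cells kept in log phase at 37 °C, 5% CO2, in RPMI-1640 with 10% foetal calf serum. Seeded at 3–8 × 10^4 mL^-1 according to growth rate. Treated 72 h with increasing drug concentrations, final solvent 0.5%. MTT read-out as absorbance at 540 nm, expressed as % of untreated control. IC50 taken from dose–survival curves.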
For orientation: Tetrazolium dyes change colour on reduction, which living cells bring about.

Another assay has as its system 2008. Briefly: Cytotoxicity against human 2008 cells after 72 hrs by MTT assay. In kind it is functional, cell-based. The following applies: Homo sapiens, 2008, 72 h. The gist of the method:
as §1

The test system of another assay is A549. Briefly: Cytotoxicity against human A549 cells after 72 hrs by MTT assay. The following applies: A549, 72 h. Type of assay: functional, cell-based. The gist of the method:
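A549 cells kept in log phase at 37 °C, 5% CO2, in F-12 Ham's with 15% foetal calf serum, penicillin 50 units mL^-1 and streptomycin. Seeded at 3–8 × 10^4 mL^-1, then treated 72 h with increasing concentrations, final solvent 0.5%. MTT absorbance at 540 nm as % of untreated control. IC50 taken from dose–survival curves.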

A further assay concerns MCF7. As to the kind of experiment: Cytotoxicity against human MCF7 cells after 72 hrs by MTT assay. In kind it is functional, cell-based. The following applies: MCF7, 72 h. The gist of the method: as §1
The subject of another assay is A-431. As to the kind of experiment: Cytotoxicity against human A431 cells after 72 hrs by MTT assay. The following applies: A-431, 72 h. Type of assay: functional, cell-based. Put shortly:
as §1

In another assay the test system is Salmonidae. Briefly: Binding affinity to salmon testes DNA assessed as negative dichroic signal by linear dichroism experiment. Put shortly:
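Flow linear dichroism on salmon testes DNA at 1.5 × 10^-3 M in ETN buffer (10 mM Tris, 10 mM NaCl, 1 mM EDTA, pH 7). DNA orientation by shear gradient at 500–700 rpm. Spectra recorded at 25 °C at [drug]/[DNA] ratios of 0, 0.02, 0.04 and 0.08, each spectrum accumulated four times. DNA concentration from ε260 6600 M^-1 cm^-1.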

Molecules are shown by their SMILES. Calls of active or inactive are those of the source. The calls are words filed in the database; no cut-off is given here.

Broadly, the IC50 is the point on the concentration scale where inhibition reaches its midpoint. With `O=c1ccc2c(Cl)c3ccccc3nc2o1`, the IC50 was 39.5 µM in the assay with HL-60; 52.6 µM in the assay on 2008; 62.9 µM in the assay on A549; greater than 100 µM in the assay with MCF7; 54.3 µM with A-431.

With `COc1ccc2c(Nc3ccc(NS(C)(=O)=O)cc3)c3ccc(=O)oc3nc2c1`, the IC50 is greater than 100 µM in the assay on HL-60; greater than 100 µM in the assay on 2008; greater than 100 µM in the assay on A549; greater than 100 µM in the assay on MCF7; 92.7 µM in the assay on A-431.

In the case of `COc1ccc2c(Cl)c3ccc(=O)oc3nc2c1`, the 50% inhibitory concentration (IC50) in the assay with HL-60 was 60.3 µM; with 2008 it was greater than 100 µM; in the assay with A549, 53.4 µM; with MCF7 it was 50.1 µM; in the assay on A-431 it was greater than 100 µM.

With `COc1ccc2nc3oc(=O)ccc3c(Nc3ccc(NS(C)(=O)=O)cc3)c2c1`, the IC50 with HL-60 was 47.3 µM; with 2008, 68.2 µM; in the assay on A549 it was greater than 100 µM; with MCF7, 60.6 µM; with A-431, 55.6 µM.

As to `COc1cc(NS(C)(=O)=O)ccc1Nc1c2ccc(=O)oc2nc2c(OC)cccc12`, the IC50 in the assay on HL-60 is greater than 100 µM; in the assay with 2008 it was greater than 100 µM; with A549, 81.5 µM; in the assay on MCF7, greater than 100 µM; with A-431, greater than 100 µM.

With `COc1cccc2c(Cl)c3ccc(=O)oc3nc12`, the 50% inhibitory concentration (IC50) with HL-60 is 37.1 µM; in the assay with 2008, 60.6 µM; in the assay on A549, 75.4 µM; in the assay on MCF7 it was 54.1 µM; with A-431, 55.3 µM.

Turning to `COc1ccc2nc3oc(=O)ccc3c(Nc3ccc(NS(C)(=O)=O)cc3OC)c2c1`, the IC50 in the assay with HL-60 was 95.2 µM; in the assay on 2008 it was greater than 100 µM; with A549, greater than 100 µM; in the assay on MCF7, greater than 100 µM; in the assay with A-431, 85.7 µM.

Turning to `CS(=O)(=O)Nc1ccc(Nc2c3ccccc3nc3oc(=O)ccc23)cc1`, the IC50 in the assay on HL-60 is 92.1 µM; in the assay on 2008, greater than 100 µM; in the assay on A549, greater than 100 µM; with MCF7 it was greater than 100 µM; with A-431, 94.1 µM.

`COc1cccc2c(Nc3ccc(NS(C)(=O)=O)cc3)c3ccc(=O)oc3nc12`: the IC50 with HL-60, with 2008, in the assay with A549, in the assay on MCF7 and with A-431 was greater than 100 µM throughout.

Take `COc1cc(NS(C)(=O)=O)ccc1Nc1c2ccccc2nc2oc(=O)ccc12`: the IC50 with HL-60, in the assay with 2008, with A549, with MCF7 and in the assay with A-431 was greater than 100 µM in each case.

As for `COc1cc(NS(C)(=O)=O)ccc1Nc1c2ccccc2nc2ccccc12` [AMSACRINE], the IC50 with HL-60 was 1.15 µM; with 2008, 4.31 µM; in the assay on A549, 3.52 µM; in the assay with MCF7 it was 5.13 µM; with A-431, 5.89 µM. For the same compound, the result in the assay on Salmonidae was Active.

In the case of `COc1ccc2nc3oc(=O)ccc3c(Cl)c2c1`, the IC50 is greater than 100 µM in the assay with HL-60; greater than 100 µM in the assay on 2008; greater than 100 µM in the assay on A549; greater than 100 µM in the assay with MCF7; 97 µM with A-431.
